Measurements: publication PMC3572549 (Bioorganic & medicinal chemistry, 2012)
Blank lines part the entries; values can stand above or below the compound they belong to.

Assays:
[1] = tested on: cellular microtubules in A-10 cells; experiment: Loss of cellular; type: cell-based, rat; conditions: for Effect on cellular microtubules (in words): concentrations as high as 10 or 40 µM
Method in brief: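 Rat aortic smooth muscle A-10 cells were exposed to DMSO vehicle or test compound for 18 h, fixed in cold methanol, and stained for β-tubulin by indirect immunofluorescence. […] It is reported as mean ±SD of 3–4 independent experiments.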

mitotic spindles = experiment: Formation of aberrant mitotic spindles; type: cell-based; conditions: data not shown
[2] = tested on: purified porcine brain tubulin; experiment: Preliminary study of inhibition of tubulin polymerization; type: biochemical; conditions: porcine brain tubulin 2.5 mg/mL, absorbance at 340 nm, 37 °C
Method in brief: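 Porcine brain tubulin (2.5 mg/mL) was incubated with test compound, colchicine or DMSO vehicle. Polymerization was followed turbidimetrically as absorbance at 340 nm at 37 °C.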

MDA-MB-435 cells = experiment: Cell cycle distribution by flow cytometry; type: cell-based, human; conditions: 44.1 nM or 73.5 nM, 18 h
Water solubility = type: physicochemical

SMILES: COc1ccc(Nc2nc(N)nc3[nH]c4ccccc4c23)cc1 [Compound 4, N^4-(4-Methoxyphenyl)-9H-pyrimido[4,5-b]indole-2,4-diamine]
Effect on cellular microtubules (in words) [1]: inactive

SMILES: COc1ccc(N(C)c2nc(N)nc3[nH]c4ccccc4c23)cc1 [Compound 6, N^4-(4-Methoxyphenyl)-N^4-methyl-9H-pyrimido[4,5-b]indole-2,4-diamine]
Effect on mitotic spindles (mitotic spindles): caused the formation of aberrant mitotic spindles
Inhibition of tubulin assembly (initial study, in words) [2]: potent inhibitor of tubulin assembly
Effect on interphase microtubule network (immunofluorescence) ([1]; 500 nM 6, 18 h incubation): extensive loss of the interphase microtubule network
Effect on cellular microtubules (in words) [1]: active
Effect on cell cycle distribution (MDA-MB-435 cells): accumulation of cells in the G2/M phase of the cell cycle

Solubility in water (Water solubility): freely soluble in water
SMILES: COc1ccc(N(C)c2nc(N)nc3[nH]c4ccccc4c23)cc1.Cl [Compound 6·HCl, 4-((4-Methoxyphenyl)(methyl)amino)-9H-pyrimido[4,5-b]indol-2-aminium chloride]

SMILES: COc1ccc(N(C)c2nc(NC(=O)C(C)(C)C)nc3[nH]c4ccccc4c23)cc1 [Compound 7, N-{4-[(4-Methoxyphenyl)(methyl)amino]-9H-pyrimido[4,5-b]indol-2-yl}-2,2-dimethylpropanamide]
Effect on cellular microtubules (in words) [1]: inactive

SMILES: COc1cccc(N(C)c2nc(N)nc3[nH]c4ccccc4c23)c1 [Compound 10, N^4-(3-Methoxyphenyl)-N^4-methyl-9H-pyrimido[4,5-b]indole-2,4-diamine]
Effect on cellular microtubules (in words) [1]: inactive

SMILES: COc1cc(Nc2nc(N)nc3[nH]c4ccccc4c23)cc(OC)c1OC [Compound 12, N^4-(3,4,5-Trimethoxyphenyl)-9H-pyrimido[4,5-b]indole-2,4-diamine]
Effect on cellular microtubules (in words) [1]: inactive

SMILES: Cc1ccc(N(C)c2nc(N)nc3[nH]c4ccccc4c23)cc1 [Compound 13, N^4-Methyl-N^4-(4-methylphenyl)-9H-pyrimido[4,5-b]indole-2,4-diamine]
Effect on cellular microtubules (in words) [1]: inactive

SMILES: CCN(c1ccc(OC)cc1)c1nc(N)nc2[nH]c3ccccc3c12 [Compound 14, N^4-Ethyl-N^4-(4-methoxyphenyl)-9H-pyrimido[4,5-b]indole-2,4-diamine]
Effect on mitotic spindles (mitotic spindles): caused the formation of aberrant mitotic spindles
Effect on cellular microtubules (in words) [1]: active

SMILES: CCOc1ccc(N(C)c2nc(N)nc3[nH]c4ccccc4c23)cc1 [Compound 15, N^4-(4-Ethoxyphenyl)-N^4-methyl-9H-pyrimido[4,5-b]indole-2,4-diamine]
Effect on mitotic spindles (mitotic spindles): caused the formation of aberrant mitotic spindles
Effect on cellular microtubules (in words) [1]: active
